Common to all, as to assay: MTT assay, cytotoxicity/growth inhibition
(Tetrazolium assays rely on reduction of a dye to a coloured formazan, in cell work by metabolically active cells.)

Data set [1] deals with PC-3 (prostate carcinoma). In kind it is cell-based. Conditions: Homo sapiens; for inhibition at 20 µM: 48 h, read-out: Cytotoxic Activity (% Growth Inhibition). The method in brief:
(§1)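 Cells were grown in RPMI (A549, HCT-116, PC-3) or DMEM (MCF-7) with 10% FBS at 37 °C and 5% CO2. Seeding per well was […] and PC-3 8 × 10^4 cells. […] MTT 250 μg/mL, 4 h; DMSO; A570; triplicate; mean ± SE.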

Data set [2] has as its system HCT-116 (colon carcinoma). It is filed as cell-based. The conditions noted are these: Homo sapiens; for IC50: HCT-116; for inhibition at 20 µM: HCT-116, 48 h, read-out: Cytotoxic Activity (% Growth Inhibition). The method in brief:
as §1

Data set [3] deals with A549 (lung carcinoma). It is filed as cell-based, human. The conditions noted are these: for Cytotoxic Activity (% Growth Inhibition): A549, 20 μM concentration, MTT, 48 h, 20 µM; for IC50 / inhibition at 20 µM: Homo sapiens; for IC50: A549; for inhibition at 20 µM: A549, 48 h, read-out: Cytotoxic Activity (% Growth Inhibition), A549, 20 μM concentration, MTT, 48 h. The method in brief:
as §1

Data set [4] relates to MCF-7 (breast carcinoma). It is filed as cell-based. Conditions: Homo sapiens; for IC50: MCF7; for inhibition at 20 µM: MCF7, 48 h, read-out: Cytotoxic Activity (% Growth Inhibition). The method in brief: as §1

As usually defined, the IC50 is the concentration at which inhibition is half-maximal. Low readings indicate higher potency, high ones lower potency. Take `C=C1CC[C@@H]2[C@](C)(CO)[C@H](O)CC[C@@]2(C)[C@@H]1C/C=C1/C(=O)OC[C@H]1O` [Compound 1, Andrographolide, reference compound]: the IC50 in data set [1], in data set [2], in data set [3] and in data set [4] was over 20 µM each time. For the same compound, the inhibition at 20 µM stood at 0% in data set [1], 4.86 ± 0.25% in data set [2], 21% in data set [3] and 42.93 ± 0.05% in data set [4]. Further, the “Cytotoxic Activity (% Growth Inhibition)” value in data set [3] came out at 21.64 ± 0.22%.
On to `C[C@@]12COC(c3ccccc3)O[C@@H]1CC[C@]1(C)C2CC=C(COC(=O)c2ccccc2)[C@H]1/C=C/C1=CCOC1=O` (stereo partly drawn) [Compound 8a, ((4aR,6aR,7S,10bR)-6a,10b-Dimethyl-7-((E)-2-(2-oxo-2,5-dihydrofuran-3-yl)vinyl)-3-phenyl-4a,5,6,6a,7,10,10a,10b-octahydro-1H-naphtho[2,1-d][1,3]dioxin-8-yl)methyl Benzoate], for which the IC50 in data set [1] was over 20 µM; in data set [2] it was over 20 µM; in data set [3], 10.6 µM; in data set [4], over 20 µM. Also, the inhibition at 20 µM is 0% in data set [1], 21.12 ± 0.19% in data set [2], 72% in data set [3] and 9.68 ± 0.14% in data set [4]. In addition, the “Cytotoxic Activity (% Growth Inhibition)” value in data set [3] is on record as 72.82 ± 0.05%.
As for `COc1cccc(C(=O)OCC2=CCC3[C@]4(C)COC(c5ccccc5)O[C@@H]4CC[C@@]3(C)[C@@H]2/C=C/C2=CCOC2=O)c1` (stereo partly drawn) [Compound 8b, ((4aR,6aR,7S,10bR)-6a,10b-Dimethyl-7-((E)-2-(2-oxo-2,5-dihydrofuran-3-yl)vinyl)-3-phenyl-4a,5,6,6a,7,10,10a,10b-octahydro-1H-naphtho[2,1-d][1,3]dioxin-8-yl)methyl 3-Methoxybenzoate], the inhibition at 20 µM in data set [1] is 0%; in data set [2], 11.72 ± 0.11%; in data set [3], under 52%; in data set [4] it was 6.04 ± 0.12%. For the same compound, in data set [3], the “Cytotoxic Activity (% Growth Inhibition)” value was 48.88 ± 0.17%.
Turning to `C[C@@]12COC(c3ccccc3)O[C@@H]1CC[C@]1(C)C2CC=C(COC(=O)c2cccc(F)c2)[C@H]1/C=C/C1=CCOC1=O` (stereo partly drawn) [Compound 8c, ((4aR,6aR,7S,10bR)-6a,10b-Dimethyl-7-((E)-2-(2-oxo-2,5-dihydrofuran-3-yl)vinyl)-3-phenyl-4a,5,6,6a,7,10,10a,10b-octahydro-1H-naphtho[2,1-d][1,3]dioxin-8-yl)methyl 3-Fluorobenzoate], the inhibition at 20 µM in data set [1] was found to be 0%; in data set [2], 19.3 ± 0.37%; in data set [3] it was 41.7 ± 0.45%; in data set [4], 2.06 ± 0.04%.
In the case of `C[C@@]12COC(c3ccccc3)O[C@@H]1CC[C@]1(C)C2CC=C(COC(=O)c2cccc(Cl)c2)[C@H]1/C=C/C1=CCOC1=O` (stereo partly drawn) [Compound 8d, ((4aR,6aR,7S,10bR)-6a,10b-Dimethyl-7-((E)-2-(2-oxo-2,5-dihydrofuran-3-yl)vinyl)-3-phenyl-4a,5,6,6a,7,10,10a,10b-octahydro-1H-naphtho[2,1-d][1,3]dioxin-8-yl)methyl 3-Chlorobenzoate], the inhibition at 20 µM in data set [1] was 0%; in data set [2] it was 0%; in data set [3], 30.11 ± 0.11%; in data set [4], 2.4 ± 0.084%.
Take `C[C@@]12COC(c3ccccc3)O[C@@H]1CC[C@]1(C)C2CC=C(COC(=O)c2cccc(Br)c2)[C@H]1/C=C/C1=CCOC1=O` (stereo partly drawn) [Compound 8e, ((4aR,6aR,7S,10bR)-6a,10b-Dimethyl-7-((E)-2-(2-oxo-2,5-dihydrofuran-3-yl)vinyl)-3-phenyl-4a,5,6,6a,7,10,10a,10b-octahydro-1H-naphtho[2,1-d][1,3]dioxin-8-yl)methyl 3-Bromobenzoate]: the inhibition at 20 µM in data set [1] stood at 0%; in data set [2], 0%; in data set [3], 31.59 ± 0.23%; in data set [4], 0%.
For the compound `C[C@@]12COC(c3ccccc3)O[C@@H]1CC[C@]1(C)C2CC=C(COC(=O)c2cccc(I)c2)[C@H]1/C=C/C1=CCOC1=O` (stereo partly drawn) [Compound 8f, ((4aR,6aR,7S,10bR)-6a,10b-Dimethyl-7-((E)-2-(2-oxo-2,5-dihydrofuran-3-yl)vinyl)-3-phenyl-4a,5,6,6a,7,10,10a,10b-octahydro-1H-naphtho[2,1-d][1,3]dioxin-8-yl)methyl 3-Iodobenzoate], the inhibition at 20 µM was determined as 0% in data set [1], 33.25 ± 0.11% in data set [2], 30.98 ± 0.25% in data set [3] and 0% in data set [4].
Regarding `C[C@@]12COC(c3ccccc3)O[C@@H]1CC[C@]1(C)C2CC=C(COC(=O)c2ccoc2)[C@H]1/C=C/C1=CCOC1=O` (stereo partly drawn) [Compound 8g, ((4aR,6aR,7S,10bR)-6a,10b-Dimethyl-7-((E)-2-(2-oxo-2,5-dihydrofuran-3-yl)vinyl)-3-phenyl-4a,5,6,6a,7,10,10a,10b-octahydro-1H-naphtho[2,1-d][1,3]dioxin-8-yl)methyl Furan-3-carboxylate], the inhibition at 20 µM was determined as 25 ± 0.58% in data set [1], 0% in data set [2], 40.95 ± 0.39% in data set [3] and 0% in data set [4].
With `C[C@@]12COC(c3ccccc3)O[C@@H]1CC[C@]1(C)C2CC=C(COC(=O)c2cccc(C(F)(F)F)c2)[C@H]1/C=C/C1=CCOC1=O` (stereo partly drawn) [Compound 8h, ((4aR,6aR,7S,10bR)-6a,10b-Dimethyl-7-((E)-2-(2-oxo-2,5-dihydrofuran-3-yl)vinyl)-3-phenyl-4a,5,6,6a,7,10,10a,10b-octahydro-1H-naphtho[2,1-d][1,3]dioxin-8-yl)methyl 3-(Trifluoromethyl)benzoate], the inhibition at 20 µM in data set [1] amounted to 54 ± 0.62%; in data set [2], 4.8 ± 0.02%; in data set [3], 69%; in data set [4], 0%. In addition, the “Cytotoxic Activity (% Growth Inhibition)” value in data set [3] amounted to 69.48 ± 0.42%.
The like results for `Cc1cccc(C(=O)OCC2=CCC3[C@]4(C)COC(c5ccccc5)O[C@@H]4CC[C@@]3(C)[C@@H]2/C=C/C2=CCOC2=O)c1` (stereo partly drawn) [Compound 8i, ((4aR,6aR,7S,10bR)-6a,10b-Dimethyl-7-((E)-2-(2-oxo-2,5-dihydrofuran-3-yl)vinyl)-3-phenyl-4a,5,6,6a,7,10,10a,10b-octahydro-1H-naphtho[2,1-d][1,3]dioxin-8-yl)methyl 3-Methylbenzoate] were, in that order, 0%, 4.35 ± 0.54%, 68%, 4.37 ± 0.01% and 67.66 ± 0.23%.
With `COc1cc(OC)cc(C(=O)OCC2=CCC3[C@]4(C)COC(c5ccccc5)O[C@@H]4CC[C@@]3(C)[C@@H]2/C=C/C2=CCOC2=O)c1` (stereo partly drawn) [Compound 8j, ((4aR,6aR,7S,10bR)-6a,10b-Dimethyl-7-((E)-2-(2-oxo-2,5-dihydrofuran-3-yl)vinyl)-3-phenyl-4a,5,6,6a,7,10,10a,10b-octahydro-1H-naphtho[2,1-d][1,3]dioxin-8-yl)methyl 3,5-Dimethoxybenzoate], the inhibition at 20 µM in data set [1] was 55.8 ± 0.49%; in data set [2] it was 47.2 ± 0.75%; in data set [3] it was under 52%; in data set [4] it was 48 ± 0.91%. Further, the “Cytotoxic Activity (% Growth Inhibition)” value in data set [3] was determined as 51 ± 0.48%.
For the compound `COc1cc(C(=O)OCC2=CCC3[C@]4(C)COC(c5ccccc5)O[C@@H]4CC[C@@]3(C)[C@@H]2/C=C/C2=CCOC2=O)cc(OC)c1OC` (stereo partly drawn) [Compound 8k, ((4aR,6aR,7S,10bR)-6a,10b-Dimethyl-7-((E)-2-(2-oxo-2,5-dihydrofuran-3-yl)vinyl)-3-phenyl-4a,5,6,6a,7,10,10a,10b-octahydro-1H-naphtho[2,1-d][1,3]dioxin-8-yl)methyl 3,4,5-Trimethoxybenzoate], the inhibition at 20 µM came to 5.6 ± 0.59% in data set [1], 50 ± 0.62% in data set [2], 20.4 ± 0.73% in data set [3] and 46 ± 0.77% in data set [4].
Turning to `COc1ccc(C(=O)OCC2=CCC3[C@]4(C)COC(c5ccccc5)O[C@@H]4CC[C@@]3(C)[C@@H]2/C=C/C2=CCOC2=O)cc1Cl` (stereo partly drawn) [Compound 8l, ((4aR,6aR,7S,10bR)-6a,10b-Dimethyl-7-((E)-2-(2-oxo-2,5-dihydrofuran-3-yl)vinyl)-3-phenyl-4a,5,6,6a,7,10,10a,10b-octahydro-1H-naphtho[2,1-d][1,3]dioxin-8-yl)methyl 3-Chloro-4-methoxybenzoate], the inhibition at 20 µM in data set [1] is 62 ± 0.97%; in data set [2] it was 36.2 ± 0.8%; in data set [3] it was under 60%; in data set [4] it was 51 ± 0.5%. In data set [3], the “Cytotoxic Activity (% Growth Inhibition)” value was determined as 61.6 ± 0.83%.
Take `C[C@@]12COC(c3ccccc3)O[C@@H]1CC[C@]1(C)C2CC=C(COC(=O)c2ccc(Br)cc2F)[C@H]1/C=C/C1=CCOC1=O` (stereo partly drawn) [Compound 8m, ((4aR,6aR,7S,10bR)-6a,10b-Dimethyl-7-((E)-2-(2-oxo-2,5-dihydrofuran-3-yl)vinyl)-3-phenyl-4a,5,6,6a,7,10,10a,10b-octahydro-1H-naphtho[2,1-d][1,3]dioxin-8-yl)methyl 4-Bromo-2-fluorobenzoate]: the inhibition at 20 µM in data set [1] turned out to be 0%; in data set [2], 30.4 ± 0.9%; in data set [4], 44 ± 0.24%.
Consider `COc1cc(C(=O)OCC2=CCC3[C@](C)(CO)[C@H](O)CC[C@@]3(C)[C@@H]2/C=C/C2=CCOC2=O)cc(OC)c1OC` (stereo partly drawn) [Compound 9k, ((1S,5R,6R,8aR)-6-Hydroxy-5-(hydroxymethyl)-5,8a-dimethyl-1-((E)-2-(2-oxo-2,5-dihydrofuran-3-yl)vinyl)-1,4,4a,5,6,7,8,8a-octahydronaphthalen-2-yl)methyl 3,4,5-Trimethoxybenzoate], for which the inhibition at 20 µM in data set [2] is 19.8 ± 0.68%; in data set [3], 29.4 ± 0.82%; in data set [4], 41 ± 0.87%.

Source of the values: paper PMC9933479 (ACS Omega, 2023).
